A value given as a limit tells only on which side of the number the result lay.

Assay [1] deals with IRF4/MYC axis. Briefly: Immunoblot of MYC and IRF4 in MM.1S cells. The format is cell-based. The note with it: 24 h, 2.5 μM. In a few lines: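 MM.1S cells exposed 24 h to DMSO or 2.5 μM of test compounds (CBP/EP300-selective and BRD4-selective). Lysates immunoblotted for MYC and IRF4, with β-actin as loading control.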
(A western blot detects proteins with antibodies after separation by electrophoresis.)

The target of assay [2] is T1, BRD4 BD1 (Homo sapiens, UniProt O60885). Briefly: BRD4 AlphaScreen assay with biotinylated JQ1. Type of assay: binding. (In Alpha technology, singlet oxygen from a donor bead excites a nearby acceptor bead.)
For assay [3], the system named is CBP. The note with it: read-out: CBP IC50; cited from earlier work.
The target in assay [4] is T2, EP300 (P300) bromodomain (Homo sapiens, UniProt Q09472).
T2 sequence (Q09472 1049-1156 limits assumed): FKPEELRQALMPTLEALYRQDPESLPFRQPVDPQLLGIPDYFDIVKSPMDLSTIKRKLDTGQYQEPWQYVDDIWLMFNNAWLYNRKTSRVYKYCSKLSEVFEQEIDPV
Briefly: Differential scanning fluorometry. As to conditions: temperature shift. Type of assay: binding. For orientation: In DSF a fluorescence change marks the thermal transition of the protein.

Assay [5] deals with T3, CBP bromodomain (Homo sapiens, UniProt Q92793). Briefly: Differential scanning fluorometry. Type of assay: binding. The note with it: for DSF selectivity: CBP and EP300 versus BRD4 BD1, compared with CBP30.
The target of assay [6] is T1, BRD4 BD1. Put plainly: Differential scanning fluorometry. The format is binding. The note with it: temperature shift.
Assay [7] deals with T3, CBP bromodomain. Briefly: CBP AlphaScreen assay with biotinylated small molecule probe compound C. The format is binding. As to conditions: for loss in inhibitory activity against CBP: other warheads in place of 3,5-dimethylisoxazole; for loss in CBP inhibitory activity: compared to compound 23.
The test system of assay [8] is H3K27ac level. Briefly: Immunoblot of H3K27ac in MOLM13 cells. The note with it: 2 h. The format is cell-based.
Assay [9] deals with multiple myeloma lines. Briefly: Cell viability, multiple myeloma lines. Type of assay: cell-based. As to conditions: 5-day incubation. In a few lines:
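Cells seeded at 500/well in 384-well plates; serially pre-diluted test compound added by pin transfer (100 nl). Viability read by CellTiter-Glo luminescence after 5-day incubation. Data normalized to DMSO control; IC50 from nonlinear regression curve fit.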

Assay [10] deals with MOLM13 cells. Briefly: CellTiter-Glo cell viability, MOLM13. Type of assay: cell-based. As to conditions: 5 day, ATP-dependent luminescence. In a few lines: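 MOLM13 cells seeded at 500/well in 384-well plates, given serially pre-diluted test compound or reference CBP inhibitor by pin transfer; 5-day incubation, then ATP-dependent luminescence (CellTiter-Glo).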
Assay [11] concerns MYC expression level. Briefly: Immunoblot of MYC in MOLM13 cells. The note with it: 2 h. Type of assay: cell-based. In a few lines:
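MOLM13 cells seeded in 6-well plates at 1×10^6 cells/well and treated 2 h with DMSO or 3.0 μM test compound or reference CBP inhibitor. Protein extracted in RIPA plus protease inhibitor cocktail, run on Bis-Tris gels, wet-transferred to PVDF. Probed for MYC, β-actin, H3 and H3K27ac with IRDye secondaries.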

Assay [12] concerns 34 bromodomains. Briefly: BROMOSCAN profiling against 34 bromodomains. The note with it: 1 μM compound concentration. The format is binding.

T3 sequence (Q92793 1085-1192 limits assumed): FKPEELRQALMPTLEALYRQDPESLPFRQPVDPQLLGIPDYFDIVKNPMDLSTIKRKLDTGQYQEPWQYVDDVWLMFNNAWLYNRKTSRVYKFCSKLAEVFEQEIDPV

For orientation: IC50 means the concentration that inhibits the measured activity by half. Consider `COc1ccc(CCc2nc3cc(-c4c(C)noc4C)ccc3n2C[C@H](C)N2CCOCC2)cc1Cl` [CBP30, reference compound], for which the IRF4/MYC axis perturbation entry in assay [1] is on record as “perturbed”. Besides, the IC50 in assay [2] was 10.1 ± 0.55 µM; in assay [3], […]. Regarding `Cc1noc(C)c1-c1ccn2c(NC3CCCCC3)c(CCc3ccccc3)nc2c1` [Compound 7, N-cyclohexyl-7-(3,5-dimethylisoxazol-4-yl)-2-phenethylimidazo[1,2-a]pyridin-3-amine], the “DSF activity against EP300” value in assay [4] is reported as “more active”. The “DSF activity against CBP” value in assay [5] (temperature shift) was “more active”. Besides, the “DSF activity toward BRD4” value in assay [6] was “very modest activity”.

Regarding `CN1Cc2cc(-c3ccn4c(NC5CCCCC5)c(CCc5ccccc5)nc4c3)ccc2NC1=O` [Compound 9], the “loss in inhibitory activity against CBP” value in assay [7] is “greater than 10 fold”. Take `Cc1[nH]nc2cc(-c3ccn4c(NC5CCCCC5)c(CCc5ccccc5)nc4c3)ccc12` [Compound 10]: in assay [1], the IRF4/MYC axis perturbation entry was “not with BRD4 inhibitor”. In assay [7], the “loss in inhibitory activity against CBP” value was “greater than 10 fold”. Taken in the same sequence, the figures for `Cc1noc2cc(-c3ccn4c(NC5CCCCC5)c(CCc5ccccc5)nc4c3)ccc12` [Compound 11] were “not with BRD4 inhibitor” and “greater than 10 fold”. As for `Cc1noc(C)c1-c1ccn2c(NC(C)(C)C)c(CCc3ccccc3)nc2c1` [Compound 13, N-(tert-butyl)-7-(3,5-dimethylisoxazol-4-yl)-2-phenethylimidazo[1,2-a]pyridin-3-amine], the “decrease in CBP inhibitory potency” value in assay [7] (compared to compound 16) is over 5 fold. In the case of `COc1ccc(CCc2nc3cc(-c4c(C)noc4C)ccn3c2NC23CC4CC(CC(C4)C2)C3)cc1` [Compound 14, N-((3s,5s,7s)-adamantan-1-yl)-7-(3,5-dimethylisoxazol-4-yl)-2-(4-methoxyphenethyl)imidazo[1,2-a]pyridin-3-amine], the “decrease in CBP inhibitory potency” value in assay [7] (compared to compound 16) is recorded as over 5 fold. `COc1ccc(CCc2nc3cc(-c4c(C)noc4C)ccn3c2NCCN2CCOCC2)cc1` [Compound 15]: the “decrease in CBP inhibitory potency” value in assay [7] (compared to compound 16) is listed as about 2 fold. For the compound `COc1ccc(CCc2nc3cc(-c4c(C)noc4C)ccn3c2NC2CCCCC2)cc1` [Compound 16, N-cyclohexyl-7-(3,5-dimethylisoxazol-4-yl)-2-(4-methoxyphenethyl)imidazo[1,2-a]pyridin-3-amine], the “increase in CBP inhibitory potency” value in [7] (compared to compound 7) is reported as 5 fold. Besides, the DSF selectivity result in assay [5] is reported as “greater selectivity than the known inhibitor, CBP30”. Turning to `COc1ccc(CCc2nc3cc(-c4c(C)noc4C)ccn3c2NC(C)C)cc1` [Compound 17, 7-(3,5-dimethylisoxazol-4-yl)-N-isopropyl-2-(4-methoxyphenethyl)imidazo[1,2-a]pyridin-3-amine], in assay [7] (compared to compound 16), the “decrease in CBP inhibitory potency” value was about 3 fold. Same read-out and setting: the result for `COc1ccc(CCc2nc3cc(-c4c(C)noc4C)ccn3c2NC(C)(C)C)cc1` [Compound 18] reads over 5 fold; that for `CCCOc1ccc(CCc2nc3cc(-c4c(C)noc4C)ccn3c2NC2CCCCC2)cc1` [Compound 20], ~ 4 fold; that for `COc1ccc(CCc2nc3cc(-c4c(C)noc4C)ccn3c2NCc2ccccc2)cc1` [Compound 21], 10 fold. Turning to `COc1ccc(CCc2nc3cc(-c4c(C)noc4C)ccn3c2NCc2ccc(Cl)cc2)cc1` [Compound 22], in [7] (compared to compound 16), the “decrease in CBP inhibitory potency” value was 10 fold. Turning to `COc1ccc(CCc2nc3cc(-c4c(C)noc4C)ccn3c2NC2CCCCC2)cc1Cl` [Compound 23, 2-(3-chloro-4-methoxyphenethyl)-N-cyclohexyl-7-(3,5-dimethylisoxazol-4-yl)imidazo[1,2-a]pyridin-3-amine], the H3K27ac level result in assay [8] was “reduced the H3K27ac level similar to CBP30”. The IRF4/MYC axis perturbation result in assay [1] is “perturbed”. In addition, the “more potent against CBP” value in assay [7] (compared to compound 16) is 2 fold. Also, in assay [9], the “MM cell growth inhibition” value is reported as “IC50 values similar to CBP30”. Moreover, the “MOLM13 cell growth inhibition” value in assay [10] is recorded as “IC50 values similar to CBP30”. The MYC level entry in [11] was “caused MYC depletion”. In addition, the DSF selectivity result in assay [5] is recorded as “greater selectivity than the known inhibitor, CBP30”. Moreover, the “BROMOSCAN binding and selectivity” value in assay [12] was “better binding and selectivity compared to compound 7 and 16”. As for `COc1ccc(CCc2nc3cc(-c4c(C)noc4C)ccn3c2NC2CCCCC2)cc1OC` [Compound 32], the “loss in CBP inhibitory activity” value in assay [7] is listed as ~ 10 fold. With `COc1ccc(CCc2nc3cc(-c4c(C)noc4C)ccn3c2NC(C)C)cc1OC` [Compound 33, 2-(3,4-dimethoxyphenethyl)-7-(3,5-dimethylisoxazol-4-yl)-N-isopropylimidazo[1,2-a]pyridin-3-amine], in assay [7], the “loss in CBP inhibitory activity” value came out at 49 fold. Further, the “loss in BRD4 inhibitory activity” value in assay [2] (compared to compound 23) is 4 fold.

These data come from PMC8856734 (Journal of medicinal chemistry, 2021).
